Experimental data taken from ChEMBL document CHEMBL1134398, “Synthesis, structure-activity relationships, and pharmacokinetic profiles of nonpeptidic difluoromethylene ketones as novel inhibitors of human chymase” (J Med Chem, 2001).
Calls of active or inactive are those of the source. The calls are words filed in the database; no cut-off is given here.

What was measured:
[1] = target: T1, Chymase (Homo sapiens, UniProt P23946); test: In vitro inhibitory activity was determined against human heart chymase
T1 sequence (P23946 whole entry): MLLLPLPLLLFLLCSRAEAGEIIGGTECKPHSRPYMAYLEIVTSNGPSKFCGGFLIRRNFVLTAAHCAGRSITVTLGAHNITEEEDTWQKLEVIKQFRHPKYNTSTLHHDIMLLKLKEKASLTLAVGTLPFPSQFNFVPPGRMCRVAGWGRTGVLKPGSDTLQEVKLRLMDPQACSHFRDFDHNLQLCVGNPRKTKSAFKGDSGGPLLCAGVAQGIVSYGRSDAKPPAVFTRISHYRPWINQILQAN

[2] = The selectivity was determined for chymotrypsin to that of chymase
[3] = (§1) Steady state volume of distribution was determined; format: ADME, organism-based, Canis lupus familiaris; details: dog, in vivo; read-out: Vdss
Outline: (§2)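 Male Sprague–Dawley rats (204–222 g) and male beagles (11.4–12.5 kg), n=3 each, fasted 18 h before and 4 h after dosing. Plasma sampled up to 24 h, quantified by LC–MS/MS with internal standard. AUC 0–infinity.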

[4] = as §1; format: ADME, organism-based; details: rat, in vivo; read-out: Vdss; outline: as §2
[5] = Pharmacokinetic parameter AUC after intravenous administration to dogs; format: ADME, organism-based, Canis lupus familiaris; details: dog, in vivo; outline: as §2
[6] = Pharmacokinetic parameter AUC after oral administration to dogs; format: ADME, organism-based, Canis lupus familiaris; details: dog, in vivo
Outline: (§3)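 10 mg/kg by gavage to fasted male rats (suspension 10 mg/mL, 0.5% HPMC) or male beagles (solution 2.5 mg/mL, DMSO–PEG-400–1 M HCl–saline 2:38:10:50), n=3. Plasma sampled up to 24 h, assayed by LC–MS/MS. Cmax and Tmax taken from measured values. BA = (AUCpo×dose iv)/(AUCiv×dose po)×100, using 1 mg/kg iv.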

[7] = Plasma administration to rats; format: ADME, organism-based; details: rat; outline: as §2
[8] = Bioavailability administered orally at a dose of 10 mg/kg to dogs; format: ADME, organism-based, Canis lupus familiaris; details: dog, in vivo, po, read-out: BA; outline: as §3
[9] = Time to reach Cmax after oral administration to dogs; format: ADME, organism-based, Canis lupus familiaris; details: dog, in vivo; outline: as §3
[10] = Maximum plasma concentration after oral administration to rats; format: ADME, organism-based; set-up: route oral; details: rat; outline: as §3
[11] = Time to reach Cmax after oral administration to rats; format: ADME, organism-based; details: rat, in vivo; outline: as §3
[12] = Half life was evaluated after intravenous administration to dogs; format: ADME, organism-based, Canis lupus familiaris; details: dog, in vivo; outline: as §2
[13] = Plasma administration to dogs; format: ADME, organism-based, Canis lupus familiaris; details: dog; outline: as §2
[14] = Pharmacokinetic parameter AUC after intravenous administration to rats; format: ADME, organism-based; details: rat, in vivo; outline: as §2
[15] = Pharmacokinetic parameter AUC after oral administration to rats; format: ADME, organism-based; details: rat, in vivo; outline: as §3
[16] = Bioavailability administered orally at a dose of 10 mg/kg to rats; format: ADME, organism-based; details: rat, in vivo, po, read-out: BA; outline: as §3
[17] = Maximum plasma concentration after oral administration to dogs at a dose of 10 mg/kg; format: ADME, organism-based, Canis lupus familiaris; set-up: dose 10 mg/kg, route oral; details: dog; outline: as §3
[18] = target: Angiotensin-converting enzyme (Homo sapiens) (UniProt P12821); test: Inhibitory activity against human angiotensin I converting enzyme (10 uM); No inhibition
[19] = target: T2, Neutrophil elastase (Homo sapiens) (UniProt P08246); test: Inhibitory activity against human leukocyte elastase (10 uM); No inhibition
T2 sequence (whole entry): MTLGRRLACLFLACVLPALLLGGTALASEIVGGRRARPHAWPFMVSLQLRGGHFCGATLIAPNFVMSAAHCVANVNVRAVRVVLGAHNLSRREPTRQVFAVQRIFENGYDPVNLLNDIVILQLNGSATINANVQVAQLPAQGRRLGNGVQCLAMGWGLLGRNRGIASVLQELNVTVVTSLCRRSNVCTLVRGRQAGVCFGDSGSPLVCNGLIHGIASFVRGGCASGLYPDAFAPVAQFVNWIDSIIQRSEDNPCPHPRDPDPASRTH

[20] = target: T3, Cathepsin G (Homo sapiens, UniProt P08311); test: Inhibitory activity against human cathepsin G
T3 sequence (P08311 whole entry): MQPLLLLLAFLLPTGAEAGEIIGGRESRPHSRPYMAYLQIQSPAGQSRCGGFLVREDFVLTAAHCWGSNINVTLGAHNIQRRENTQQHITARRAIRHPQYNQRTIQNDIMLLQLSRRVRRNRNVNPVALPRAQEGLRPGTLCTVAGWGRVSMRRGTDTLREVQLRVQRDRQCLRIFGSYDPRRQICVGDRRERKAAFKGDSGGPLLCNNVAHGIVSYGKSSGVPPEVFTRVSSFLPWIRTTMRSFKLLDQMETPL
Outline: (§4)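 Chymotrypsin-type assay: purified enzyme hydrolyzes succinyl-Ala-Ala-Pro-Phe-p-nitroanilide, with p-nitroaniline release followed at 405 nm. Ki derived, as means ± SEM of three independent experiments. Human heart chymase was a purified preparation.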

[21] = target: T4, Mast cell protease 9 (Mus musculus, UniProt O35164); test: Inhibitory activity against mouse peritoneal chymase; outline: as §4
T4 sequence (O35164 whole entry): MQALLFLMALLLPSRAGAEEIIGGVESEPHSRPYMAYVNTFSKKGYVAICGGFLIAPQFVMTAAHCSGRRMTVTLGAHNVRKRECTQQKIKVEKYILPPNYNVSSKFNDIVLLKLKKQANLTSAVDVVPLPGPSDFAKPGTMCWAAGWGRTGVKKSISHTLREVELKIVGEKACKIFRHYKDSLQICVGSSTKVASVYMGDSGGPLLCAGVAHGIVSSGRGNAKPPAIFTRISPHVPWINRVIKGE

[22] = target: Prothrombin (Homo sapiens) (UniProt P00734); test: Inhibitory activity against human plasma thrombin (10 uM); No inhibition; format: cell-free
[23] = Half life was evaluated after intravenous administration to rats; format: ADME, organism-based; details: rat, in vivo; outline: as §2

Sequence of Angiotensin-converting enzyme (Homo sapiens) (P12821 whole entry): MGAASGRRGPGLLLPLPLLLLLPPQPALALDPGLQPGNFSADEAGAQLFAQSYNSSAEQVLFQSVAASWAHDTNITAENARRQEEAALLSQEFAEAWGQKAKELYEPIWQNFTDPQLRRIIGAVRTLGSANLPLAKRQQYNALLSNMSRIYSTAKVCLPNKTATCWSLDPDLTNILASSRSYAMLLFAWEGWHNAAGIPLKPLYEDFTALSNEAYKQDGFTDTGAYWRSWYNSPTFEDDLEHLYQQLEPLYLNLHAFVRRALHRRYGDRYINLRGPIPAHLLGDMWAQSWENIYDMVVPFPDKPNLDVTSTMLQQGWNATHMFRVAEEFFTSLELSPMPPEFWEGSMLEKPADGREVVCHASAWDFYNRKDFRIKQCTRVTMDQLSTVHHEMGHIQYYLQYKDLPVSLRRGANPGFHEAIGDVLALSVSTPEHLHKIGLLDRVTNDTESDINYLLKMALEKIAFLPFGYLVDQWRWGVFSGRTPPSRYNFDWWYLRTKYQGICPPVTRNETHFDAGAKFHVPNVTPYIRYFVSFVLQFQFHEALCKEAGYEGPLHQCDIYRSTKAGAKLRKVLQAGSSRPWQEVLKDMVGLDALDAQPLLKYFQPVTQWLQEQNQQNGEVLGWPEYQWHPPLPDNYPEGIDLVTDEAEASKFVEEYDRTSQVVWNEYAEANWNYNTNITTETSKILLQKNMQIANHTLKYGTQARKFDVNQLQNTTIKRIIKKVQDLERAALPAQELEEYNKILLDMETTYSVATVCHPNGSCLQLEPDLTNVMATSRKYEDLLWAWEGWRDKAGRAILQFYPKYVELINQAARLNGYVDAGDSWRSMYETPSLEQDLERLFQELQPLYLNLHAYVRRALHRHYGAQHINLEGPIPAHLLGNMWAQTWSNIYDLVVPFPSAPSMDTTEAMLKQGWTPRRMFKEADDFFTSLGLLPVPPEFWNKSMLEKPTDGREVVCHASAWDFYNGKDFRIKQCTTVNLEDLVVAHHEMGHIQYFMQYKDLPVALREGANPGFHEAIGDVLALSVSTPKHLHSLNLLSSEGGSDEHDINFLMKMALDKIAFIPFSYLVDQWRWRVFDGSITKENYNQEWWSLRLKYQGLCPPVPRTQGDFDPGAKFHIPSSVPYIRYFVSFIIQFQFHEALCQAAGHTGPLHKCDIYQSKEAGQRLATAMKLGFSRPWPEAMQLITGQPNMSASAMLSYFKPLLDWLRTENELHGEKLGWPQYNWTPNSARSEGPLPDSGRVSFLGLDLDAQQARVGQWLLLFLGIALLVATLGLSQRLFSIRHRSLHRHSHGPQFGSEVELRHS

**Q.** Which Ki [1] does the source give for Cc1cccc(-c2ncc(N)c(=O)n2CC(=O)NC(Cc2ccccc2)C(=O)C(F)(F)C(=O)NCCC(=O)O)c1 (stereo unspecified) here?
**A.** 0.023 µM

**Q.** And the Selectivity [2]?
**A.** 62.2

**Q.** For Nc1cnc(-c2ccc(F)cc2)n(CC(=O)NC(Cc2ccccc2)C(=O)C(F)(F)C(=O)NCc2ccccc2)c1=O (stereo unspecified), which Ki [1] is on record?
**A.** 0.44 µM

**Q.** What about the Selectivity [2] of the same compound?
**A.** 7.45

**Q.** For Cc1cccc(-c2ncc(N)c(=O)n2CC(=O)NC(Cc2ccccc2)C(=O)C(F)(F)C(=O)Nc2ccc(C(=O)O)cc2)c1 (stereo unspecified), which Ki [1] is on record?
**A.** 0.0166 µM

**Q.** For CNC(=O)C(F)(F)C(=O)C(Cc1ccccc1)NC(=O)Cn1c(-c2cccc(C)c2)ncc(N)c1=O (stereo unspecified), which Ki [1] is on record?
**A.** 0.0907 µM

**Q.** With Cc1cccc(-c2ncc(N)c(=O)n2CC(=O)NC(Cc2ccccc2)C(=O)C(F)(F)C(=O)NCC(=O)N2CCCCCC2)c1 (stereo unspecified) as the compound, how does the Ki [1] read?
**A.** 0.00356 µM

**Q.** For Cc1cccc(-c2ncc(N)c(=O)n2CC(=O)NC(Cc2ccccc2)C(=O)C(F)(F)C(=O)N(C)C)c1 (stereo unspecified), which Ki [1] is on record?
**A.** 0.489 µM

**Q.** With Nc1cnc(-c2cccc(Cl)c2)n(CC(=O)NC(Cc2ccccc2)C(=O)C(F)(F)C(=O)NCc2ccccc2)c1=O (stereo unspecified) as the compound, how does the Vd [3] read?
**A.** 0.257 L/kg

**Q.** And the Vd [4]?
**A.** 0.369 L/kg

**Q.** What about the AUC [5] of the same compound?
**A.** 5720 ng·h/mL

**Q.** And the AUC [6]?
**A.** 18500 ng·h/mL

**Q.** What about the clearance [7] of the same compound?
**A.** 2.28 mL/min/kg

**Q.** What about the bioavailability [8] of the same compound?
**A.** 32%

**Q.** And the Tmax [9]?
**A.** 0.7 h

**Q.** And the Cmax [10]?
**A.** 1520 ng/mL

**Q.** What about the Tmax [11] of the same compound?
**A.** 1.3 h

**Q.** And the half-life [12]?
**A.** 1.4 h

**Q.** And the clearance [13]?
**A.** 3.25 mL/min/kg

**Q.** What about the AUC [14] of the same compound?
**A.** 7330 ng·h/mL

**Q.** And the AUC [15]?
**A.** 12100 ng·h/mL

**Q.** What about the bioavailability [16] of the same compound?
**A.** 17%

**Q.** And the Cmax [17]?
**A.** 7320 ng/mL

**Q.** What about the NI [18] of the same compound?
**A.** inactive

**Q.** And the NI [19]?
**A.** inactive

**Q.** And the Ki [20]?
**A.** 1.39 µM

**Q.** What about the Ki [21] of the same compound?
**A.** 1.26 µM

**Q.** What about the NI [22] of the same compound?
**A.** inactive

**Q.** And the half-life [23]?
**A.** 2.1 h

**Q.** For Cc1cccc(-c2ncc(N)c(=O)n2CC(=O)NC(Cc2ccccc2)C(=O)C(F)(F)C(N)=O)c1 (stereo unspecified), which Ki [1] is on record?
**A.** 0.0133 µM

**Q.** Which Ki [1] does the source give for Cc1cccc(-c2ncc(N)c(=O)n2CC(=O)NC(Cc2ccccc2)C(=O)C(F)(F)C(=O)O)c1 (stereo unspecified) here?
**A.** > 10 µM

**Q.** Which Ki [1] does the source give for COc1cccc(-c2ncc(N)c(=O)n2CC(=O)NC(Cc2ccccc2)C(=O)C(F)(F)C(=O)NCc2ccccc2)c1 (stereo unspecified) here?
**A.** 0.0138 µM

**Q.** Which Ki [1] does the source give for Cc1cccc(-c2ncc(N)c(=O)n2CC(=O)NC(Cc2ccccc2)C(=O)C(F)(F)C(=O)NCC(=O)N2CCCCC2)c1 (stereo unspecified) here?
**A.** 0.0102 µM

**Q.** Which Ki [1] does the source give for Cc1cccc(-c2ncc(N)c(=O)n2CC(=O)NC(Cc2ccccc2)C(=O)C(F)(F)C(=O)Nc2cccc(C(=O)O)c2)c1 (stereo unspecified) here?
**A.** 0.0097 µM

**Q.** For Cc1cccc(-c2ncc(N)c(=O)n2CC(=O)NC(Cc2ccccc2)C(=O)C(F)(F)C(=O)NCc2cccnc2)c1 (stereo unspecified), which Ki [1] is on record?
**A.** 0.0289 µM

**Q.** Which Ki [1] does the source give for Nc1cnc(-c2ccccc2)n(CC(=O)NC(Cc2ccccc2)C(=O)C(F)(F)C(=O)NCc2ccccc2)c1=O (stereo unspecified) here?
**A.** 0.0325 µM

**Q.** Which Ki [1] does the source give for Nc1cnc(-c2cccnc2)n(CC(=O)NC(Cc2ccccc2)C(=O)C(F)(F)C(=O)NCc2ccccc2)c1=O (stereo unspecified) here?
**A.** 0.0743 µM

**Q.** Which Ki [1] does the source give for Nc1cnc(-c2cccc(F)c2)n(CC(=O)NC(Cc2ccccc2)C(=O)C(F)(F)C(=O)NCc2ccccc2)c1=O (stereo unspecified) here?
**A.** 0.0157 µM

**Q.** Which Ki [1] does the source give for CCN(CC)C(=O)CCNC(=O)C(F)(F)C(=O)C(Cc1ccccc1)NC(=O)Cn1c(-c2cccc(C)c2)ncc(N)c1=O (stereo unspecified) here?
**A.** 0.0337 µM

**Q.** For Cc1cccc(-c2ncc(N)c(=O)n2CC(=O)NC(Cc2ccccc2)C(=O)C(F)(F)F)c1 (stereo unspecified), which Ki [1] is on record?
**A.** 0.0506 µM

**Q.** For Nc1cnc(-c2ccncc2)n(CC(=O)NC(Cc2ccccc2)C(=O)C(F)(F)C(=O)NCc2ccccc2)c1=O (stereo unspecified), which Ki [1] is on record?
**A.** 0.0847 µM

**Q.** With CCCCCNC(=O)C(F)(F)C(=O)C(Cc1ccccc1)NC(=O)Cn1c(-c2cccc(C)c2)ncc(N)c1=O (stereo unspecified) as the compound, how does the Ki [1] read?
**A.** 0.0185 µM

**Q.** Which Ki [1] does the source give for Cc1cccc(-c2ncc(N)c(=O)n2CC(=O)NC(Cc2ccccc2)C(=O)C(F)(F)C(=O)NCc2ccccc2)c1 (stereo unspecified) here?
**A.** 0.0169 µM

**Q.** What about the Selectivity [2] of the same compound?
**A.** 114

**Q.** For Cc1cccc(-c2ncc(N)c(=O)n2CC(=O)NC(Cc2ccccc2)C(=O)C(F)(F)C(=O)NCC(N)=O)c1 (stereo unspecified), which Ki [1] is on record?
**A.** 0.012 µM

**Q.** And the Selectivity [2]?
**A.** 120

**Q.** With Cc1cccc(-c2ncc(N)c(=O)n2CC(=O)NC(Cc2ccccc2)C(=O)C(F)(F)C(=O)NCC(=O)O)c1 (stereo unspecified) as the compound, how does the Ki [1] read?
**A.** 0.0169 µM

**Q.** For COC(=O)CNC(=O)C(F)(F)C(=O)C(Cc1ccccc1)NC(=O)Cn1c(-c2cccc(C)c2)ncc(N)c1=O (stereo unspecified), which Ki [1] is on record?
**A.** 0.0102 µM

**Q.** With CCN(CC)C(=O)CNC(=O)C(F)(F)C(=O)C(Cc1ccccc1)NC(=O)Cn1c(-c2cccc(C)c2)ncc(N)c1=O (stereo unspecified) as the compound, how does the Ki [1] read?
**A.** 0.00932 µM

**Q.** Which Ki [1] does the source give for CCNC(=O)CNC(=O)C(F)(F)C(=O)C(Cc1ccccc1)NC(=O)Cn1c(-c2cccc(C)c2)ncc(N)c1=O (stereo unspecified) here?
**A.** 0.00771 µM

**Q.** With CCOC(=O)C(F)(F)C(=O)C(Cc1ccccc1)NC(=O)Cn1c(-c2cccc(C)c2)ncc(N)c1=O (stereo unspecified) as the compound, how does the Ki [1] read?
**A.** > 10 µM
